How the values were obtained:
MCF7 [1] = experiment: In vitro Anti Neoplastic Activity against Human Breast adenocarcinoma MCF-7 Cell lines; type: functional, cell-based
How it was run: (§1)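 SRB growth assay. Cell lines were grown as monolayers in RPMI-1640 with 5% FCS, 5% NuSerum IV, 20 mM HEPES and 2 mM glutamine, and seeded at 400–1200 cells/well. They attached for 15–18 h before drug. Ten concentrations over 5 logs were tested, with final DMSO ≤0.25%. Exposure was 72 h at 37 °C. Cells were TCA-fixed, stained with sulforhodamine B and read at OD 570 nm. IC50 is 50% growth inhibition.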

[2] = test system: Trypanosoma brucei brucei; experiment: In vitro anti trypanosomal activity against Trypanosomal 110 (EATRO)strain; type: functional, organism-based
A121 [3] = experiment: In vitro Anti Neoplastic Activity against Human ovarian carcinoma A121 Cell lines; type: functional, cell-based; how it was run: as §1
[4] = test system: Trypanosoma brucei rhodesiense; experiment: In vitro anti trypanosomal activity against Trypanosomal 243 (KETRI)strain; type: functional, organism-based
L1210 [5] = experiment: In vitro Anti Neoplastic Activity against L1210 murine leukemia Cell lines; type: functional, cell-based; details: Mus musculus; how it was run: as §1
HT-29 [6] = experiment: In vitro Anti Neoplastic Activity in Human Colon adenocarcinoma HT-29 Cell lines; type: functional, cell-based; how it was run: as §1
A549 [7] = experiment: In vitro Anti Neoplastic Activity against Human non small cell lung carcinoma A549 Cell lines; type: functional, cell-based; how it was run: as §1
L1210 [8] = experiment: In vitro inhibition of AdoMetDC derived from L1210 Murine Leukemia Cells at a dose of 100 uM; type: functional; details: Mus musculus
MCF7 [9] = experiment: In vitro Anti Neoplastic Activity against Adriamycin resistant Human Breast adenocarcinoma MCF7-Adr Cell lines; type: functional, cell-based; how it was run: as §1
[10] = test system: Trypanosoma brucei rhodesiense; experiment: In vitro anti trypanosomal activity against Trypanosomal 243 As 10e-3 (KETRI)strain; type: functional, organism-based
[11] = test system: Trypanosoma brucei rhodesiense; experiment: In vitro anti trypanosomal activity against Trypanosomal 269 (KETRI)strain; type: functional, organism-based
L1210 [12] = experiment: In vitro inhibition of AdoMetDC derived from L1210 Murine Leukemia Cells.; type: functional; details: Mus musculus, read-out: ID50 (the source's name)
[13] = test system: Trypanosoma brucei rhodesiense; experiment: Mean survival days against T.b. rhodesiense KETRI 243 tested in mice after intra peritoneal administration at 50 mg/kg for 7 days.
[14] = test system: Trypanosoma brucei brucei; experiment: Mean survival days against T.b. brucei LAB 110 EATRO tested in mice administration at 100 mg/kg for 7 days.; type: functional
How it was run: (§2)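 Female Swiss-Webster mice (20 g) were infected with 2.5×10^5 trypanosomes from a rat infection. Compounds were dissolved in water and given at the stated daily dose by 7 day miniosmotic pumps implanted aseptically. There were 5 mice per group. Viability was checked daily and tail-vein blood smears weekly. The value is mean survival in days. Mice were scored cured if they survived >30 days beyond untreated controls with no parasitemia.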

Mus musculus [15] = species on record: Mus musculus; experiment: Number of mice cured to that of 5 treated with the compound for 7 days
[16] = test system: Trypanosoma brucei brucei; experiment: Mean survival days against T.b. peritoneal administration at 10 mg/kg for 3 days.; type: functional
CCRF-CEM = experiment: Concentration that causes morphological changes in noninfected CEM-SS cells; type: functional; details: Homo sapiens, read-out: TC50 (the source's name)
[17] = test system: Trypanosoma brucei brucei; experiment: Mean survival days against T.b. brucei LAB 110 EATRO tested in mice administration at 25 mg/kg for 7 days.; type: functional; how it was run: as §2
[18] = Differential selectivity as the ratio of TC50 value to that of EC50 value.; type: functional
How it was run: (§3)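 Syncytial plaque assay: log-phase CEM-SS cells were PBS-washed and plated at 50 000 per well in serum-free RPMI-1640 on poly-L-lysine-coated wells (30 min, 37 °C). They were inoculated with HIV-1 (60–90 PFU) for 120 min, then overlaid with compound in growth medium (2-fold dilutions, 0.00015–20 μM). A second overlay followed on day 3, with 5 days total. EC50 is 50% inhibition of plaque formation. TC50 is morphological change in noninfected CEM-SS cells.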

A121 [19] = experiment: In vitro anti Neoplastic Activity against Human ovarian carcinoma A121 Cell lines;Value ranges from (1-30); type: functional, cell-based; how it was run: as §1
[20] = test system: Trypanosoma brucei brucei; experiment: Mean survival days against T.b. brucei LAB 110 EATRO tested in mice administration at 50 mg/kg for 7 days.; type: functional; how it was run: as §2
HT-29 [21] = experiment: In vitro anti Neoplastic Activity in Human Colon adenocarcinoma HT-29 Cell lines;Value ranges from (3-30).; type: functional, cell-based; how it was run: as §1
A549 [22] = experiment: In vitro anti Neoplastic Activity against Human non small cell lung carcinoma A549 Cell lines;Value ranges from (3-10).; type: functional, cell-based; how it was run: as §1
MCF7 [23] = experiment: In vitro anti Neoplastic Activity against Human Breast adenocarcinoma MCF-7 Cell lines; type: functional, cell-based; how it was run: as §1
[24] = test system: Human immunodeficiency virus 1; experiment: In Vitro Anti-HIV activity in CEM cells; type: functional, organism-based; details: Human immunodeficiency virus 1, CCRF-CEM; how it was run: as §3
Mus musculus [25] = experiment: Number of mice cured to that of 5 treated with the compound at 25 mg/kg for 7 days; type: functional
MCF7 [26] = experiment: In vitro anti Neoplastic Activity against Adriamycin resistant Human Breast adenocarcinoma MCF7-Adr Cell lines; type: functional, cell-based; how it was run: as §1
Mus musculus [27] = experiment: Number of mice cured to that of 5 treated with the compound at 100 mg/kg for 7 days; type: functional
Mus musculus [28] = experiment: Number of mice cured to that of 5 treated with the compound at 50 mg/kg for 7 days; type: functional
[29] = test system: Trypanosoma brucei rhodesiense; experiment: Mean survival days against T.b. rhodesiense KETRI 243 tested in mice after intra peritoneal administration at 25 mg/kg for 7 days.; type: functional
Mus musculus [30] = experiment: Number of mice cured to that of 5 treated with the compound at 25 mg/kg for 3 days; type: functional
Mus musculus [31] = experiment: Nnumber of mice cured to that of 5 treated with the compound at 50 mg/kg for 3 days; type: functional
Mus musculus [32] = experiment: Number of mice cured to that of 5 treated with the compound at 10 mg/kg for 3 days; type: functional
[33] = test system: Trypanosoma brucei brucei; experiment: Mean survival days against T.b. peritoneal administration at 50 mg/kg for 3 days.; type: functional
[34] = test system: Trypanosoma brucei rhodesiense; experiment: Mean survival days against T.b. rhodesiense KETRI 243 tested in mice after intra peritoneal administration at 50 mg/kg for 7 days.; type: functional
[35] = test system: Trypanosoma brucei brucei; experiment: Mean survival days against T.b. peritoneal administration at 25 mg/kg for 3 days.; type: functional
[36] = test system: Trypanosoma brucei rhodesiense; experiment: In Vitro inhibition of Trypanosomal 243 (KETRI)strain by the compound at a dose of 100 uM; type: functional
L1210 [37] = experiment: In Vitro inhibition of L1210 Murine Leukemia Cells by the compound at a dose of 100 uM; type: functional; details: Mus musculus
A549 [38] = experiment: In vitro anti Neoplastic Activity against Human non small cell lung carcinoma A549 Cell lines; type: functional, cell-based; how it was run: as §1
A121 [39] = experiment: In vitro anti Neoplastic Activity against Human ovarian carcinoma A121 Cell lines; type: functional, cell-based; how it was run: as §1
HT-29 [40] = experiment: In vitro anti Neoplastic Activity in Human Colon adenocarcinoma HT-29 Cell lines; type: functional, cell-based; how it was run: as §1

## CN(C/C=C\CN)CC(CO)OC(CO)n1cnc2c(N)ncnc21 (centres undefined)
MCF7 [1]
  IC50: 63 µM
[2]
  IC50: 16 µM
A121 [3]
  IC50: 41 µM
[4]
  IC50: 15 µM
L1210 [5]
  IC50: > 600 µM
HT-29 [6]
  IC50: 112 µM
A549 [7]
  IC50: > 100 µM
L1210 [8]
  inhibition at 100 µM: 27%
MCF7 [9]
  IC50: 78 µM

## CC(=O)OCC(CN(C)C/C=C\CN)OC(COC(C)=O)n1cnc2c(N)ncnc21 (centres undefined)
MCF7 [1]
  IC50: > 100 µM
[2]
  IC50: 1.8 µM
[10]
  IC50: 2.9 µM
A121 [3]
  IC50: > 100 µM
[4]
  IC50: 4.6 µM
HT-29 [6]
  IC50: > 100 µM
A549 [7]
  IC50: > 100 µM
MCF7 [9]
  IC50: > 100 µM
[11]
  IC50: 3.8 µM

## CC(=O)OC1C(CN(C)C/C=C\CN)OC(n2cnc3c(N)ncnc32)C1OC(C)=O (centres undefined)
[2]
  IC50: 0.014 µM
L1210 [12]
  IC50: 0.82 µM
[13]
  MSD: 21.2 days
[14]
  MSD: 26 days
[10]
  IC50: 0.054 µM
Mus musculus [15]
  No. cured: 0
[16]
  MSD: 17 days
CCRF-CEM
  CC50: 12 µM
[17]
  MSD: >34 days
[4]
  IC50: 0.014 µM
[18]
  Ratio: 240
L1210 [5]
  IC50: 20 µM
A121 [19]
  IC50: 30 µM
[20]
  MSD: >34 days
HT-29 [21]
  IC50: 30 µM
A549 [22]
  IC50: 10 µM
MCF7 [23]
  IC50: 51 µM
[24]
  EC50: 0.05 µM
Mus musculus [25]
  No. cured: 0
  No. of cures: 5
MCF7 [26]
  IC50: > 100 µM
Mus musculus [27]
  No. of cures: 4
Mus musculus [28]
  No. cured: 0
  No. of cures: 5
[29]
  MSD: 18 days
Mus musculus [30]
  No. of cures: 4
[11]
  IC50: 0.02 µM
Mus musculus [31]
  No. of cures: 5
Mus musculus [32]
  No. of cures: 4
[33]
  MSD: >34 days
[34]
  MSD: 21.2 days
[35]
  MSD: 33 days

## CN(Cc1ccccc1CN)C[C@H]1OC(n2cnc3c(N)ncnc32)[C@H](O)[C@@H]1O (some centres undefined)
[2]
  IC50: 14 µM
L1210 [5]
  IC50: > 600 µM
[36]
  inhibition at 100 µM: 42%
L1210 [37]
  inhibition at 100 µM: 41%

## CN(C/C=C\CN)CCOCn1cnc2c(N)nc(N)nc21
A549 [38]
  IC50: > 100 µM
[2]
  IC50: 10 µM
L1210 [12]
  IC50: > 100 µM
[10]
  IC50: 0.96 µM
A121 [39]
  IC50: > 100 µM
HT-29 [40]
  IC50: > 100 µM
[4]
  IC50: 6.6 µM
MCF7 [23]
  IC50: > 100 µM
MCF7 [26]
  IC50: > 100 µM
[11]
  IC50: 11 µM

Source: ChEMBL document CHEMBL1135645, “Synthesis and evaluation of analogues of 5'-([(Z)-4-amino-2-butenyl]methylamino)-5'-deoxyadenosine as inhibitors of tumor cell growth, trypanosomal growth, and HIV-1 infectivity” (J Med Chem, 2002)
